Data from ChEMBL document CHEMBL1208737, “Synthesis and in vitro evaluation of N-alkyl-3-hydroxy-3-(2-imino-3-methyl-5-oxoimidazolidin-4-yl)indolin-2-one analogs as potential anticancer agents” (2010).

Key:
Type in all cases: functional
[1] = test system: HT-29; test: Growth inhibition of human HT-29 cells by sulforhodamine B assay
Method in brief: (§1)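 Five-dose response testing across a 57-line human tumour panel (leukemia, non-small cell lung, colon, CNS, melanoma, ovarian, renal, prostate, breast), done after a single-dose primary screen run per the NCI method. Effect plotted against log10 molar drug concentration for each cell line. GI50 is the concentration giving a 50% reduction in net protein increase versus control cells.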

[2] = test system: UACC-257; test: Growth inhibition of human UACC257 cells by sulforhodamine B assay
Method in brief: (§2)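 Part of a 57-line human tumour cell panel run at five doses. Growth effect was plotted against log10 molar drug concentration for each cell line. GI50 is the concentration giving a 50% reduction in net protein increase relative to untreated control cells, read from the dose-response curve.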

[3] = test system: HL-60(TB); test: Growth inhibition of human HL-60(TB) cells by sulforhodamine B assay; method in brief: as §1
[4] = test system: NCI-H23; test: Growth inhibition of human NCI-H23 cells by sulforhodamine B assay; method in brief: as §1
[5] = test system: SK-MEL-5; test: Growth inhibition of human SK-MEL-5 cells by sulforhodamine B assay; method in brief: as §1
[6] = test system: LOX IMVI; test: Growth inhibition of human LOXIMVI cells by sulforhodamine B assay
Method in brief: (§3)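 Five-dose response testing across the 57-line human tumour panel. Growth effect was plotted against log10 drug concentration for each cell line. GI50 is the molar concentration giving a 50% reduction in net protein increase relative to untreated control cells. TGI (total growth inhibition) and LC50 (concentration lethal to 50% of cells) were read from the same curves.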

[7] = test system: OVCAR-3; test: Growth inhibition of human OVCAR-3 cells by sulforhodamine B assay; method in brief: as §1
[8] = test system: K562; test: Growth inhibition of human K562 cells by sulforhodamine B assay; method in brief: as §1
[9] = test system: TK-10; test: Growth inhibition of human TK10 cells by sulforhodamine B assay; method in brief: as §2
[10] = test system: SF-268; test: Growth inhibition of human SF268 cells by sulforhodamine B assay; method in brief: as §1
[11] = Growth inhibition of human Hs 578T cells by sulforhodamine B assay; method in brief: as §1
[12] = test system: SK-MEL-28; test: Growth inhibition of human SK-MEL-28 cells by sulforhodamine B assay; method in brief: as §1
[13] = test system: SN12C; test: Growth inhibition of human SN12C cells by sulforhodamine B assay; method in brief: as §1
[14] = test system: MCF7; test: Growth inhibition of human MCF7 cells by sulforhodamine B assay; method in brief: as §1
[15] = test system: OVCAR-4; test: Growth inhibition of human OVCAR4 cells by sulforhodamine B assay; method in brief: as §1
[16] = test system: CCRF-CEM; test: Growth inhibition of human CCRF-CEM cells by sulforhodamine B assay; method in brief: as §1
[17] = test system: EKVX; test: Growth inhibition of human EKVX cells by sulforhodamine B assay; method in brief: as §1
[18] = test system: Malme-3M; test: Growth inhibition of human MALME-3M cells by sulforhodamine B assay; method in brief: as §1
[19] = test system: NCI-H322M; test: Growth inhibition of human NCI-H322M cells by sulforhodamine B assay; method in brief: as §1
[20] = test system: NCI/ADR-RES; test: Growth inhibition of human NCI/ADR-RES cells by sulforhodamine B assay; method in brief: as §1
[21] = test system: A498; test: Growth inhibition of human A498 cells by sulforhodamine B assay; method in brief: as §1
[22] = test system: HOP-62; test: Growth inhibition of human HOP62 cells by sulforhodamine B assay; method in brief: as §1
[23] = test system: SK-OV-3; test: Growth inhibition of human SKOV3 cells by sulforhodamine B assay; method in brief: as §1
[24] = test system: UO-31; test: Growth inhibition of human UO31 cells by sulforhodamine B assay; method in brief: as §2
[25] = test system: HCT-116; test: Growth inhibition of human HCT116 cells by sulforhodamine B assay; method in brief: as §1
[26] = test system: SF-295; test: Growth inhibition of human SF295 cells by sulforhodamine B assay; method in brief: as §1
[27] = test system: PC-3; test: Growth inhibition of human PC3 cells by sulforhodamine B assay; method in brief: as §1
[28] = test system: HCT-15; test: Growth inhibition of human HCT15 cells by sulforhodamine B assay; method in brief: as §1
[29] = test system: MOLT-4; test: Growth inhibition of human MOLT4 cells by sulforhodamine B assay; method in brief: as §1
[30] = test system: HCC 2998; test: Growth inhibition of human HCC2998 cells by sulforhodamine B assay; method in brief: as §1
[31] = test system: T47D; test: Growth inhibition of human T47D cells by sulforhodamine B assay; method in brief: as §2
[32] = test system: NCI-H226; test: Growth inhibition of human NCI-H226 cells by sulforhodamine B assay; method in brief: as §1
[33] = test system: A549; test: Growth inhibition of human A549 cells by sulforhodamine B assay; method in brief: as §3
[34] = test system: SF-539; test: Growth inhibition of human SF539 cells by sulforhodamine B assay; method in brief: as §1
[35] = test system: OVCAR-5; test: Growth inhibition of human OVCAR5 cells by sulforhodamine B assay; method in brief: as §1
[36] = test system: SNB-75; test: Growth inhibition of human SNB75 cells by sulforhodamine B assay; method in brief: as §1
[37] = test system: SNB-19; test: Growth inhibition of human SNB19 cells by sulforhodamine B assay; method in brief: as §1
[38] = test system: IGROV-1; test: Growth inhibition of human IGROV1 cells by sulforhodamine B assay; method in brief: as §1
[39] = test system: BT-549; test: Growth inhibition of human BT549 cells by sulforhodamine B assay; method in brief: as §1
[40] = test system: OVCAR-8; test: Growth inhibition of human OVCAR8 cells by sulforhodamine B assay; method in brief: as §1
[41] = test system: COLO 205; test: Growth inhibition of human COLO205 cells by sulforhodamine B assay; method in brief: as §1
[42] = test system: CAKI-1; test: Growth inhibition of human Caki1 cells by sulforhodamine B assay; method in brief: as §1
[43] = test system: SW-620; test: Growth inhibition of human SW620 cells by sulforhodamine B assay; method in brief: as §1
[44] = read-out: LC50 (the source's name)

COc1ccc(CN2C(=O)C(O)(C3C(=O)NC(=N)N3C)c3ccccc32)cc1 (stereo unspecified)
GI50 [1]: 4.06 µM
LC50 [1]: > 100 µM
GI50 [2]: 6.28 µM
LC50 [2]: > 100 µM
GI50 [3]: 4.91 µM
LC50 [3]: > 100 µM
GI50 [4]: 13.9 µM
LC50 [4]: > 100 µM
GI50 [5]: 37.3 µM
CC50 [5, 44]: > 100 µM
GI50 [6]: 8.09 µM
CC50 [6, 44]: > 100 µM
GI50 [7]: 2.29 µM
CC50 [7, 44]: 30.1 µM
GI50 [8]: 3.73 µM
CC50 [8, 44]: > 100 µM
GI50 [9]: > 100 µM
CC50 [9, 44]: > 100 µM
GI50 [10]: 5 µM
CC50 [10, 44]: > 100 µM
GI50 [11]: 60.3 µM
CC50 [11, 44]: > 100 µM
GI50 [12]: 36.9 µM
CC50 [12, 44]: > 100 µM
GI50 [13]: > 100 µM
CC50 [13, 44]: > 100 µM
GI50 [14]: 6.93 µM
LC50 (concentration killing 50% of starting cells) [14]: > 100 µM
GI50 [15]: 7.13 µM
CC50 [15, 44]: > 100 µM
GI50 [16]: 2.18 µM
CC50 [16, 44]: > 100 µM
GI50 [17]: 71.7 µM
LC50 [17]: > 100 µM
GI50 [18]: 27.4 µM
CC50 [18, 44]: > 100 µM
GI50 [19]: 41.1 µM
CC50 [19, 44]: > 100 µM
GI50 [20]: 1.99 µM
CC50 [20, 44]: > 100 µM
GI50 [21]: > 100 µM
CC50 [21, 44]: > 100 µM
GI50 [22]: 4.31 µM
CC50 [22, 44]: > 100 µM
GI50 [23]: 45.5 µM
CC50 [23, 44]: > 100 µM
GI50 [24]: 83.2 µM
CC50 [24, 44]: > 100 µM
GI50 [25]: 2.4 µM
LC50 [25]: > 100 µM
GI50 [26]: 26 µM
CC50 [26, 44]: > 100 µM
GI50 [27]: 46.9 µM
CC50 [27, 44]: > 100 µM
GI50 [28]: 11.8 µM
LC50 (concentration killing 50% of starting cells) [28]: > 100 µM
GI50 [29]: 4.79 µM
CC50 [29, 44]: > 100 µM
GI50 [30]: 12.8 µM
LC50 [30]: 63.9 µM
GI50 [31]: 32 µM
LC50 [31]: > 100 µM
GI50 [32]: 38.4 µM
CC50 [32, 44]: > 100 µM
GI50 [33]: 43.6 µM
LC50 [33]: > 100 µM
GI50 [34]: 3.73 µM
CC50 [34, 44]: > 100 µM
GI50 [35]: 42.1 µM
CC50 [35, 44]: > 100 µM
GI50 [36]: 28.8 µM
CC50 [36, 44]: > 100 µM
GI50 [37]: 30.6 µM
CC50 [37, 44]: > 100 µM
GI50 [38]: 3.26 µM
CC50 [38, 44]: > 100 µM
GI50 [39]: 8.45 µM
LC50 [39]: 97 µM
GI50 [40]: 3.52 µM
CC50 [40, 44]: > 100 µM
GI50 [41]: 19.9 µM
CC50 [41, 44]: > 100 µM
GI50 [42]: 53.9 µM
CC50 [42, 44]: > 100 µM
GI50 [43]: 4.12 µM
CC50 [43, 44]: > 100 µM
